Test results published in ChEMBL document CHEMBL1123318, “(S)-3-[(benzyloxy)methyl]morpholine hydrochloride: a nonstimulant appetite suppressant without conventional neurotransmitter releasing properties” (J Med Chem, 1986).

Legend:
Canis familiaris [1] = test: Compound was evaluated for mean reduction in food intake in dogs at 1 hour after dosing; type: functional, Canis lupus familiaris
How it was run: (§1)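 Mature beagle dogs were trained to a daily 4-h feeding period with free access to meat. Groups of three received oral drug in soft gelatin capsules 1 h before feeding, and controls received empty capsules. All dogs got placebo on days 1–2, then drug or placebo on days 3–5. Leftover food was weighed at 1 and 2 h. Per-dog % change was taken against the days 1–2 mean, then averaged over days 3–5 and per group.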

Canis familiaris [2] = test: Compound was evaluated for mean reduction in food intake in dogs at a dose 15 mg/kg at 2 hour after dosing for the last 3 days; type: functional, Canis lupus familiaris
How it was run: (§2)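 Chronic regime: three beagle dogs on a daily 4-h meat feeding period were given a daily oral dose for 3 weeks. Food intake was measured 2 h after dosing. The mean % reduction versus control intake was compared between the first 3 and the last 3 days of the test.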

Rattus norvegicus [3] = species: Rattus norvegicus; test: Compound was found to have no effect on the release or uptake of noradrenaline at in rat brain synaptosomes; Inactive; type: functional
Canis familiaris [4] = test: Compound was evaluated for mean reduction in food intake in dogs at a dose 15 mg/kg at 2 hour after dosing for the first 3 days; type: functional, Canis lupus familiaris; how it was run: as §2
Canis familiaris [5] = test: Compound was evaluated for mean reduction in food in take in dogs at 2 hour after dosing; type: functional, Canis lupus familiaris; how it was run: as §1
Canis familiaris [6] = species: Canis familiaris; test: Compound was evaluated for oral ED50 for appetite suppression in dogs.; type: functional; conditions: Canis lupus familiaris
How it was run: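 ED50 for the 1-h food intake effect: five pairs of trained beagle dogs were randomly allocated to oral 5, 10, 15 or 20 mg/kg or to an undosed placebo pair. Treatments ran on successive days in a Latin Square design, and food was weighed 1 h into the feeding period.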

Rattus norvegicus [7] = species: Rattus norvegicus; test: Compound was found to have no effect on the release or uptake of serotonin at in rat brain synaptosomes; Inactive; type: functional
Rattus norvegicus [8] = species: Rattus norvegicus; test: Compound was found to have no effect on the release or uptake of dopamine at in rat brain synaptosomes; Inactive; type: functional
Canis familiaris [9] = test: Compound was evaluated for mean increase in food intake in dogs at 1 hour after oral administration at a dose 10 mg/kg; type: functional, Canis lupus familiaris; how it was run: as §1
Canis familiaris [10] = test: Compound was evaluated for mean increase in food intake in dogs after oral administration at a dose 3 mg/kg; type: functional, Canis lupus familiaris
Canis familiaris [11] = test: Compound was evaluated for mean reduction in food intake in three dogs at a dose 3 mg/kg orally for 3 weeks at 2 hour after dosing for the first 3 days; type: functional, Canis lupus familiaris; conditions: route oral; how it was run: as §2

## Cl.c1ccc(COC[C@H]2COCCN2)cc1
Canis familiaris [1]
  Reduction: 51%
Canis familiaris [2]
  Reduction: 56%
Rattus norvegicus [3]
  IC50: > 10 µM
Canis familiaris [4]
  Reduction: 53%
Canis familiaris [5]
  Reduction: 47%
Canis familiaris [6]
  ED50: 12 mg/kg
Rattus norvegicus [7]
  IC50: > 10 µM
Rattus norvegicus [8]
  IC50: > 10 µM

## Cl.c1ccc(COC[C@@H]2COCCN2)cc1
Canis familiaris [9]
  Increase: 13%

## CCN(CC)C(C)C(=O)c1ccccc1.Cl (configuration not stated) [DIETHYLPROPION HYDROCHLORIDE]
Canis familiaris [10]
  Increase: 5%
Canis familiaris [11]
  Reduction: 86%
Canis familiaris [6]
  ED50: 2 mg/kg
